According to ChEMBL document CHEMBL2151010, “Characterization of a designed vascular endothelial growth factor receptor antagonist helical peptide with antiangiogenic activity in vivo” (J Med Chem, 2011):
Activity calls are given as the source filed them. The calls are words filed in the database; no cut-off is given here. Residues, ends and D or L forms follow the SMILES beside them.

Columns and labels:
[1] = system: HUVEC; experiment: Antagonist activity at VEGFR in human HUVEC grown in serum deprived medium assessed as inhibition of VEGF165-induced ERK1/2 phosphorylation at 50 nM after 24 hrs by Western blot analysis; type: functional, cell-based
Summary of the method: (§1)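 Whole-cell lysates (25 μg) were run on 12% SDS-PAGE and immunoblotted for phospho-ERK1/2 and phospho-RB. Total ERK1/2, RB and GAPDH were the loading controls. Read-out was ECL.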

[2] = system: HUVEC; experiment: Induction of apoptosis in human HUVEC grown in serum deprived medium at 12.5 nM after 24 hrs by annexin V/fluorescein isothiocyanate-based flow cytometry; type: functional, cell-based
[3] = system: A-375; experiment: Antitumor activity against human A375 cells xenografted in athymic nude-Foxn1 nu/nu mouse assessed as tumor growth inhibition at 200 nM intratumorally administered for 15 days measured after 15 days relative to untreated control; type: functional
Summary of the method: (§2)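 A375 cells (5 × 10^6 in 150 μL Hanks' solution) were injected subcutaneously on the back of 6-week-old female athymic nude-Foxn1nu/nu mice. After one week, mice were randomized (10/group) to PBS (100 μL) or peptide (200 nM), given intratumorally twice weekly. Tumours were measured by caliper and volume was calculated as V = (ab²)/2. Groups were compared by ANOVA.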

[4] = system: HUVEC; experiment: Binding affinity to VEGFR in human HUVEC grown in serum deprived medium using fluorescein-labeled compound at 50 to 5000 nM after 5 mins by flow cytometry; type: cell-based
Summary of the method: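 HUVECs (3 × 10^4/100 μL) were suspended in EBM-2 with 0.1% heparin and 0.1% BSA. They were incubated for 5 min at 4 C in the dark with fluorescein-labelled peptide (50, 500, 5000 nM). For competition, 500 nM labelled peptide was used with VEGF165 (0.05, 5, 500 nM). Cells were washed, resuspended in PBS and analysed by flow cytometry. A PE-conjugated anti-β-1 integrin antibody (1:100) was the technical control.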

[5] = system: HUVEC; experiment: Antagonist activity at VEGFR in human HUVEC grown in serum deprived medium assessed as inhibition of VEGF165-induced RB phosphorylation at 50 nM after 15-30 mins by Western blot analysis
[6] = Half life of the compound; type: physicochemical
Summary of the method: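 Peptide was diluted to a final 0.5 mg/mL in 25% (v:v) pooled human male AB serum at 37 C. Aliquots were taken at 0, 15, 30, 60, 90 and 120 min and at 24 h, centrifuged at 4 C and diluted to 0.1 mg/mL. Remaining intact peptide was quantified by RP-HPLC on a C18 column with 38–48% CH3CN (0.1% TFA) elution.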

[7] = system: A-375; experiment: Antitumor activity against human A375 cells xenografted in athymic nude-Foxn1 nu/nu mouse assessed as tumor growth inhibition at 200 nM intratumorally administered for 15 days measured after 15 days relative to acetyl-KQMYLELGYATIKWL-amide; type: functional; summary of the method: as §2
[8] = system: HUVEC; experiment: Inhibition of VEGF165-induced cell proliferation in human HUVEC grown in serum deprived medium at 12.5 to 50 nM after 48 hrs; type: functional
Summary of the method: (§3)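 HUVECs were seeded at 1200 cells/well and switched after 24 h to EBM-2 with 0.1% heparin and 0.1% BSA. They were treated with peptide, with or without VEGF165 (25 ng/mL), for 24 or 48 h at 37 C. DNA content was measured with CyQUANT NF reagent (1 h, 37 C) at 485 nm excitation. Quadruplicate samples were used, and values were expressed as percentage of proliferating cells.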

[9] = system: HUVEC; experiment: Antagonist activity at VEGFR in human HUVEC grown in serum deprived medium assessed as inhibition of VEGF165-induced RB phosphorylation at 50 nM after 15-30 mins by Western blot analysis; type: functional, cell-based
[10] = system: HUVEC; experiment: Induction of apoptosis in human HUVEC grown in serum deprived medium assessed as caspase 3 activity at 12.5 to 50 nM after 8 hrs by spectrofluorometry; type: functional, cell-based
Summary of the method: (§4)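 Lysates of serum-deprived HUVECs (2 × 10^4 cells) were prepared in 50 mM Hepes, 1 mM DTT, 0.1 mM EDTA, 0.1% NP-40 and 0.1% CHAPS. Protein (20 μg) was incubated with 20 μM Ac-DEVD-AMC at 37 C for 3 h. Released AMC was read by spectrofluorometry at 380 nm excitation and 440 nm emission.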

[11] = system: HUVEC; experiment: Antagonist activity at VEGFR in human HUVEC grown in serum deprived medium assessed as inhibition of VEGF165-induced AKT phosphorylation at 50 nM after 15-30 mins by Western blot analysis; type: functional, cell-based
Summary of the method: (§5)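 Serum-starved HUVECs in EBM-2 with 0.1% heparin and 0.1% BSA were treated at 37 C for 15 and 30 min with peptide, with or without VEGF165 (25 ng/mL). Total lysates (25 μg) were run on 12% SDS-PAGE and blotted for phospho-ERK1/2 and phospho-AKT. Total ERK1/2, AKT and GAPDH served as loading controls. Detection was by HRP secondary antibody and ECL.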

[12] = system: HUVEC; experiment: Antagonist activity at VEGFR in human HUVEC grown in serum deprived medium assessed as inhibition of VEGF165-induced ERK1/2 phosphorylation at 12.5 nM after 24 hrs by Western blot analysis; type: functional, cell-based; summary of the method: as §1
[13] = system: HUVEC; experiment: Inhibition of VEGF165-induced cell proliferation in human HUVEC grown in serum deprived medium at 12.5 to 50 nM after 24 hrs relative to acetyl-KQMYLELGYATIKWL-amide; type: functional; summary of the method: as §3
[14] = Antiangiogenic activity against VEGF165-induced CD1 nude mouse endothelial cells at 200 nM after 21 days by FITC-based fluorescence microscopy
[15] = system: HUVEC; experiment: Antagonist activity at VEGFR in human HUVEC grown in serum deprived medium assessed as inhibition of VEGF165-induced ERK1/2 phosphorylation at 50 nM after 15-30 mins by Western blot analysis; type: functional, cell-based; summary of the method: as §5
[16] = system: A-375; experiment: Antitumor activity against human A375 cells xenografted in athymic nude-Foxn1 nu/nu mouse assessed as inhibition of tumor angiogenesis measuring CD31 expression at 200 nM intratumorally administered for 7 days by immunohistochemical analysis; type: functional
Summary of the method: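 Tumours from A375 xenografts in nude mice, treated intratumorally with peptide (200 nM) or PBS twice weekly, were excised after 1 week. They were formalin-fixed and cut into 5 μm paraffin sections. Sections were stained for CD31 by avidin-biotin peroxidase with diaminobenzidine and counterstained with hematoxylin.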

[17] = system: HUVEC; experiment: Inhibition of VEGF165 induced cell proliferation in human HUVEC grown in serum deprived medium at 50 nM after 48 hrs; type: functional, cell-based; summary of the method: as §3
[18] = system: HUVEC; experiment: Inhibition of VEGF165-induced cell proliferation in human HUVEC grown in serum deprived medium at 50 nM after 24 hrs; type: functional, cell-based; summary of the method: as §3
[19] = system: Endothelial cell; experiment: Antiangiogenic activity against VEGF165-induced CD1 nude mouse endothelial cells at 200 nM after 21 days by FITC-based fluorescence microscopy
[20] = system: HUVEC; experiment: Induction of apoptosis in human HUVEC grown in serum deprived medium assessed as caspase 3 activity at 50 nM after 8 hrs by spectrofluorometry; type: functional, cell-based; summary of the method: as §4

Activity [4]	half-life [6]	Compound	inhibition [1]	Activity [2]	TGI [3]	inhibition [5]	TGI [7]	inhibition (INH) [8]	inhibition [9]	Activity [10]	inhibition [11]	inhibition [12]	inhibition (INH) [13]	Activity [14]	inhibition [15]	inhibition (INH) [16]	inhibition [17]	inhibition [18]	Activity [19]	Activity [20]
Active	90 min	CC[C@H](C)[C@H](NC(=O)CNC(=O)[C@H](CCCCN)NC(=O)[C@H](Cc1ccc(O)cc1)NC(=O)[C@H](C)NC(=O)[C@H](CC(C)C)NC(=O)[C@H](CCC(N)=O)NC(=O)[C@H](Cc1ccc(O)cc1)NC(=O)[C@H](CC(C)C)NC(=O)[C@H](CCC(=O)O)NC(=O)[C@H](CCSC)NC(=O)[C@H](Cc1c[nH]c2ccccc12)NC(=O)[C@@H](NC(=O)[C@H](CC(C)C)NC(=O)[C@H](CCCCN)NC(C)=O)[C@@H](C)O)C(N)=O (Ac-KLTWMELYQLAYKGI-NH2)	Active	Active	36%	Active	47%	>85%	Active	Active	Active	Active	40%	85%	Active	50%	–	–	–	–
inactive	–	CC[C@H](C)[C@H](NC(=O)[C@@H](NC(=O)[C@H](C)NC(=O)[C@H](Cc1ccc(O)cc1)NC(=O)CNC(=O)[C@H](CC(C)C)NC(=O)[C@H](CCC(=O)O)NC(=O)[C@H](CC(C)C)NC(=O)[C@H](Cc1ccc(O)cc1)NC(=O)[C@H](CCSC)NC(=O)[C@H](CCC(N)=O)NC(=O)[C@H](CCCCN)NC(C)=O)[C@@H](C)O)C(=O)N[C@@H](CCCCN)C(=O)N[C@@H](Cc1c[nH]c2ccccc12)C(=O)N[C@@H](CC(C)C)C(N)=O (Ac-KQMYLELGYATIKWL-NH2)	–	inactive	inactive	–	–	–	–	–	inactive	–	–	–	inactive	–	inactive	inactive	inactive	inactive
